Rows were chosen to be rich in hits. Some 3.8% of all compounds tested hit in one or more screens of this group.
V-ATPase pH = yeast V-ATPase proton transport regulation by pHLuorin. actives 0.37% (n = 350,000). AID 504577. S. cerevisiae, pHLuorin cytosolic pH fluorescence. response, % at 10 µM; in the data active means response mostly above about 7.3%, no sharp cut-off; inactive means mostly below about 5.4%; further: actives read high
B2AR ag = human beta-2 adrenergic receptor agonism by FAP | P07550 | Am2.2-beta2AR cells, FAP receptor internalization, flow cytometry | response, % (no concentration beside the values) | actives 0.43% (n = 340,000) | AID 504454;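 active means response above a set limit, near 3 SD of response in nonfluorescent compounds, cut at about 42% in these data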
Target sequence (P07550 whole entry, looked up): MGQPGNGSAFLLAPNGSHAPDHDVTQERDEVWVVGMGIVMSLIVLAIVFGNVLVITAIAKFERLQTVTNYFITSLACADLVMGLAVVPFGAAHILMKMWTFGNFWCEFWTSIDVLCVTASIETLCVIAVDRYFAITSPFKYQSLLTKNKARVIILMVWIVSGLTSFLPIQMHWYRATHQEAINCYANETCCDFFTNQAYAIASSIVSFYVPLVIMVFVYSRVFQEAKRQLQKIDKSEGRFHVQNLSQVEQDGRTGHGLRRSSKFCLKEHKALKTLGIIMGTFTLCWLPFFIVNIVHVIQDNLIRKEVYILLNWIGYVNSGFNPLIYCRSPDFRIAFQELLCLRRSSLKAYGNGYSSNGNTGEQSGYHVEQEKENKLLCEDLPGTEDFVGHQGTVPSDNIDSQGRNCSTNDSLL
rCAG binder = r(CAG) repeat RNA binding | TO-PRO-1 dye displacement fluorescence | inhibition, % at 3 µM | actives 1.3% (n = 370,000) | AID 651821;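 active means inhibition above the plate cutoff, the mean of all test compounds on that plate plus 3 SD, cut at about 35% in these data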;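 further: 0% = DMSO alone and 100% = 100 µM mitoxantrone as full dye displacement; higher means more dye released from RNA so lower well fluorescence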
Granule exo inh = blocks lytic granule exocytosis | TALL-104 LAMP-1 surface exposure, flow cytometry; cells stimulated with thapsigargin and PMA | inhibition, % at 10 µM | actives 0.66% (n = 360,000);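 active means inhibition above about 55%, limit read from the data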
MPTP block = inhibitors of mitochondrial permeability transition pore | isolated mouse mitochondria, Ca2+ swelling absorbance, 30 min | inhibition, % at 10 µM | actives 1.4% (n = 360,000) | AID 602449;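 active means inhibition of 50% or more, scaled per plate between neutral and stimulator controls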;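 further: 0% = DMSO wells given calcium and 100% = 1 mM EGTA wells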
T cell HTS = T cell immune modulation candidate | response (vesicle binding), % at 7 µM | 2C CD8+ T cell-vesicle binding, flow cytometry; stronger effect = lower value | actives 0.068% (n = 330,000);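 active means response, share of CD8 T cells binding vesicles, and their 90th percentile fluorescence all below set limits, cut at about 80% in these data, passing the limit was not always enough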;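 further: values below 100% mean blocked vesicle binding to the CD8+ T cells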
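Material: 2C TCR transgenic mouse naive CD8+ T cells, MACS-purified. Also added: QL9-charged Drosophila Ld/ICAM-1/B7-1 vesicles. Timing: binding 1.5 h at 37 °C. Measured by: high-throughput flow cytometry with anti-B7-1 and anti-CD8 staining. Read-out: percent CD8+ FL2 mean versus row control. Controls: Unloaded micro-vesicles (low), QL9 vesicles with 0.7% DMSO (high).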
Rh123 counter = membrane potential counter-screen of mitochondrial pore inhibitors; shares compounds with MPTP block; isolated mitochondria, Rhodamine 123 fluorescence; inhibition, % at 10 µM; actives 78% (n = 5,000); in the data active means inhibition above about 22%;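 further: 0% = DMSO vehicle and 100% = positive control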
MPTP abs DR = dose response confirmation of mitochondrial permeability transition pore inhibitors; shares compounds with MPTP block; isolated mitochondria swelling, absorbance; actives 58% (n = 780); IC50, µM; in the data active means IC50 below about 20 µM
MPTP cs DR = counter-screen for mitochondrial permeability transition pore inhibitors, dose response | IC50, µM | isolated mitochondria counterscreen, fluorescence read-out | shares compounds with MPTP block | actives 49% (n = 780); in the data active means IC50 below about 80 µM
The depositor's hits bear a star; i = inactive; ? = inconclusive; . = not tested or not shown.

SMILES	V-ATPase pH	B2AR ag	rCAG binder	Granule exo inh	MPTP block	T cell HTS	Rh123 counter	others
COC(=O)C1=C(C)N(Cc2ccc(F)cc2)C(=S)NC1c1cccc(OC)c1 (configuration not stated)	.	.	3	.	.	.	.
COc1ccc(Cl)cc1N(C(=O)Nc1cccc(Cl)c1)C1=NCC(C)S1 (configuration not stated)	3	6	-1	-4	92*	312	89*
Cc1nc(N2CCC(C)CC2)c2c(C)c(C(=O)Nc3ccc4c(c3)OCCO4)sc2n1	1	7	1	8	-1	376	.
O=C(Nc1ccccc1)c1cc([N+](=O)[O-])ccc1NC1CCCCC1	-1	20	3	2	51*	265	-1	MPTP cs DR=>80
Cc1cccc(C)c1-n1c(C)cc(/C=N/NC(=O)CSc2ncccn2)c1C	-1	4	-4	0	89*	288	-6	MPTP abs DR=i;MPTP cs DR=50*
COc1ccc(CNC(=O)c2cccc3c(-c4cccc(C(N)=O)c4)coc23)cc1OC	.	.	4	14	86*	.	83*
CN1/C(=C\C=C2/SC(=S)N(CC(=O)O)C2=O)C(C)(C)c2ccccc21	-1	-94	-302	-10	75*	221	12
COc1ccc(/C=C2\Oc3cc(OCC(N)=O)ccc3C2=O)cc1OC	-1	27	4	-6	0	414	.
COc1cc(C(=O)NCCOc2cc(C)ccc2C(C)C)cc(OC)c1OC	0	-9	-3	14	57*	100	64*
COC(=O)C1=C(C)N(Cc2ccccc2C(F)(F)F)C(=NCc2ccc3c(c2)OCO3)NC1c1ccccc1C(F)(F)F (configuration not stated)	.	.	3	.	.	.	.
Clc1cccc(Cc2c(-c3cccc(Cl)c3)nc3ccc(Br)cn23)c1	.	.	10	2	1	.	.
CCCCCCC[C@@H](C/C=C/CCC(=O)N(C)C/C(=C/Cl)C/C(=C\C(=O)N1C[C@H](O)CC1=O)OC)OC	-1	0	6	3	74*	250	102*
O=C(NNC(=O)c1cccnc1)Nc1ccc([N+](=O)[O-])cc1	-2	-1	-1	2	102*	47	102*
COc1cccc(/C=C2/C(=O)NN(c3ccccc3)C2=O)c1	2	20	16	-3	2	180	.
COC(=O)C1=C(C)N(Cc2cccc(C(F)(F)F)c2)C(=NCC2CC2)NC1c1cccc(Cl)c1 (configuration not stated)	.	.	8	.	.	.	.
Cc1cc2c(c(=O)o1)[C@@]1(C(=O)N(C)c3c(Br)cccc31)C1=C(CCCC1=O)O2	.	.	1	.	.	.	.
Cc1[nH]n(-c2ccc(F)cc2)c(=O)c1/C=N/c1sc2c(c1C#N)CCCC2	2	8	3	1	106*	369	25*
COc1ccc(S[C@]2(C(=O)N3CCCC3)CC(=O)N(c3ccsc3)[C@@H]2c2ccc(OC)cc2)cc1	.	.	7	.	.	.	.
O=C(CCn1nnc(-c2cccs2)n1)N1CCCCC1	.	.	1	.	.	.	.
CCCCOc1ccc2ccccc2c1C=O	1	1	1	-2	-2	213	.
O=C1c2ccccc2/C(=C\c2ccc(O[C@@H]3CCCCO3)cc2)N1c1ccccc1	.	.	7	.	.	.	.
O=S(=O)(c1ccc(Cl)nc1)N1CCCc2ccccc21	-4	-4	-1	1	0	489	.
CC(C)C[C@@H]1COc2cc(N3CCCC3)ccc2S(=O)(=O)N1	.	.	3	.	.	.	.
O=C(Nc1ccc(OC(F)F)cc1)Nc1cccc(C(F)(F)F)c1	-4	8	10	9	86*	487	63*
O=C(NCCC1=CCCCC1)C1CCN(S(=O)(=O)c2ccccc2[N+](=O)[O-])CC1	.	.	3	.	.	.	.
SMILES	V-ATPase pH	B2AR ag	rCAG binder	Granule exo inh	MPTP block	T cell HTS	Rh123 counter	others
CCC(=O)N(C1=C(NC)C(=O)c2ccccc2C1=O)C(C)C	-4	-5	-5	0	2	474	.
Cc1ccc(NC(=O)COc2cccc(/C=C3\SC(=S)N(CCC(=O)O)C3=O)c2)cc1Cl	2	9	23	-2	51*	138	26*
O=C(NCCN1CCc2ccccc2C1)Nc1ccc([N+](=O)[O-])cc1	-2	2	10	6	94*	267	84*
C/C(=N\NC(=O)c1ccc(Br)cc1)C1C(=O)c2ccccc2C1=O	7	8	48*	-3	74*	785	79*
C[C@@H]1C(=O)N2N=Cc3cc4ccccc4cc3[C@H]2N2N=Cc3cc4ccccc4cc3[C@@H]12	.	.	8	.	.	.	.
O=C(NCCCN1CCc2ccccc2C1)Nc1ccc(Br)cc1	-2	15	-4	0	93*	230	103*
CCSc1nnc(NC(=O)C(CC)(C(F)(F)F)C(F)(F)F)s1	4	7	2	-1	54*	298	106*
C/C(N=Nc1nc2ccccc2s1)=N\Nc1ccccc1O	-2	4	26	-4	91*	i	54*
COCCNC(=O)C[C@H]1CC[C@H]2[C@@H](COc3ccc(NC(=O)Nc4cccc(F)c4)cc3C(=O)N2C)O1	.	.	3	.	.	.	.
CCc1ccc([C@H]2C(C(=O)O)=C[C@@H](CC)N2S(=O)(=O)c2ccc(C)cc2)cc1	2	3	21	2	-1	348	.
COc1ccc(S(=O)(=O)n2nc(-n3c(C)ccc3C)c3c(F)cccc32)cc1OC	-1	11	0	-4	2	390	.
Cc1ccc2nc(SCC(=O)Nc3ccc(F)c([N+](=O)[O-])c3)[nH]c2c1	-4	6	13	-2	88*	136	76*
C=CCN(CC#CC(=C)C)Cc1ccc(OC)cc1OC	.	.	0	.	.	.	.
Cc1ccccc1OCC(=O)Nc1ccc(S(=O)(=O)Nc2onc(C)c2C)cc1	-3	0	31	?	0	253	.
C(=N\Nc1nc(Nc2ccccc2)nc(N2CCOCC2)n1)/c1c[nH]c2ccccc12	.	.	16	.	.	424	.
CCc1cccc(NC(=O)Nc2cccs2)c1	3	-9	9	-4	79*	284	99*
Cc1ccc2[nH]c(=O)c(CN(CCCN(C)C)C(=S)NCCc3ccccc3)cc2c1	-2	18	-1	12	86*	261	-10	MPTP abs DR=12*;MPTP cs DR=>80
CCC(Oc1ccccc1)C(=O)Nc1ncc([N+](=O)[O-])s1 (configuration not stated)	-3	12	6	2	89*	251	98*
CC(C)(C)OC(=O)N[C@@H](Cc1ccccc1)c1nnc(SCC(N)=O)o1	1	-4	-5	-5	2	316	.
CCCCCCCCN1C(=O)[C@@H](CC(=O)N2CCN(C(=O)c3ccco3)CC2)C[C@@]2(C(=O)OC)C1=C[C@H](C(C)C)O[C@@H]2C1CC1	.	.	7	.	.	.	.
Cc1cc(C)nc(N2CCN(C(=O)CSc3nc4ccccc4nc3N3CC(C)OC(C)C3)CC2)n1 (configuration not stated)	.	.	3	.	.	.	.
Cc1cc(OCC(=O)Nc2ccncc2)cc(C)c1Br	2	-1	-3	-2	91*	385	97*
Cc1ccc(OCC(O)CNCc2ccc(F)cc2)cc1 (configuration not stated)	2	3	-5	2	85*	213	-9	MPTP abs DR=9.2*;MPTP cs DR=>80
